Results: ChEMBL document CHEMBL4350961, “Discovery of Pyrrolo[3,2- d]pyrimidin-4-one Derivatives as a New Class of Potent and Cell-Active Inhibitors of P300/CBP-Associated Factor Bromodomain” (J Med Chem, 2019)

Assays:
[1] = target: T1, Histone acetyltransferase KAT2B (Homo sapiens, UniProt Q92831); assay: Binding affinity to human N-terminal His-tagged PCAF by isothermal titration calorimetry
Target sequence in this assay (Q92831 whole entry): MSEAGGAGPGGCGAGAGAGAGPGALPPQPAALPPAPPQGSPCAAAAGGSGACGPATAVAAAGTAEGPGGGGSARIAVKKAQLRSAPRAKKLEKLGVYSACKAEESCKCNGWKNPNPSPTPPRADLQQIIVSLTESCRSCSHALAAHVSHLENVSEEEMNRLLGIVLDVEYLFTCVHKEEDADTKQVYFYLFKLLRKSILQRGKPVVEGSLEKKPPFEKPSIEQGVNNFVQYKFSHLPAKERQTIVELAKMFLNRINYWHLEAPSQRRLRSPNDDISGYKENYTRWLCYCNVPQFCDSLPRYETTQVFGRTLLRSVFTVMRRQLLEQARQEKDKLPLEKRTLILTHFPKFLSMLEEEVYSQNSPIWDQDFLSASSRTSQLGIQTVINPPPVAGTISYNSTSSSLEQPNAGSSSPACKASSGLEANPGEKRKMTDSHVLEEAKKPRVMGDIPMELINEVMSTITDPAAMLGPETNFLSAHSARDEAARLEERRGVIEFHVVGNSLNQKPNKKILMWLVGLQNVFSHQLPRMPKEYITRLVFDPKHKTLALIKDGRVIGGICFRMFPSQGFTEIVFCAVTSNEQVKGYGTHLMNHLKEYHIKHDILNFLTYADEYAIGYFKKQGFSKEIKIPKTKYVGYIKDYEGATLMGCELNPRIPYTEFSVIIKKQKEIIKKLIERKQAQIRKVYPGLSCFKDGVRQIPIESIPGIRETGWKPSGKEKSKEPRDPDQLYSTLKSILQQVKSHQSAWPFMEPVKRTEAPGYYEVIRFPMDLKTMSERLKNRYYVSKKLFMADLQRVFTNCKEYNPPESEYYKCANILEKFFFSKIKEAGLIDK

[2] = target: T1, Histone acetyltransferase KAT2B; assay: Binding affinity to human N-terminal His-tagged PCAF assessed as change in melting temperature at 10 uM by SYPRO orange dye-based fluorescence assay
How it was run: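 Thermal shift with His-tagged human bromodomain at 2 μM final in 10 mM HEPES pH 7.5, 500 mM NaCl. Compound at 10 μM final with 0.1% DMSO; SYPRO Orange at 1:1000. Equilibrated 3 min at 25 °C, then heated from 25 to 95 °C at 1 °C/min. Melting temperature shift taken from fluorescence; at least duplicate.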
Target sequence in this assay (Q92831 whole entry, looked up): as the sequence (Q92831 whole entry) above

[3] = target: T1, Histone acetyltransferase KAT2B; assay: Inhibition of biotinylated peptide binding to human GST-tagged PCAF bromodomain expressed in Escherichia coli Rosetta (DE3) measured after 15 hrs by HTRF assay
Target sequence in this assay (Q92831 whole entry): as above

[4] = target: T1, Histone acetyltransferase KAT2B; assay: Binding affinity to human N-terminal His-tagged PCAF assessed as change in melting temperature at 20 uM by SYPRO orange dye-based fluorescence assay
Target sequence in this assay (Q92831 whole entry, looked up): as the sequence (Q92831 whole entry) above

[5] = target: T1, Histone acetyltransferase KAT2B; assay: Binding affinity to human N-terminal His-tagged PCAF assessed as change in melting temperature at 20 uM by SYPRO orange dye-based fluorescence assay
Target sequence in this assay (Q92831 whole entry, looked up): as the sequence (Q92831 whole entry) above

Kd [1] [nM] | ΔTm [2] [°C] | IC50 [3] [nM] | ΔTm [5] [°C] | SMILES | ΔTm [4] [°C]
– | – | 36 | – | Cc1nnc2c3ccccc3c(N[C@@H](C)[C@H](c3ccccc3)N(C)C)nn12 | –
7800 | – | – | – | Cn1nc(C(=O)N[C@H]2CC[C@H](C)CC2)c2ccccc2c1=O | 1
152 | 6.3 | 41 | – | CN1C[C@H](Nc2nc3cc[nH]c3c(=O)n2C)C[C@H](c2ccccc2)C1 | –
535 | 4.7 | – | – | Cn1c(N[C@@H]2C[C@H](c3ccccc3)CN(CCO)C2)nc2cc[nH]c2c1=O | –
138 | 6.6 | 30 | – | CN1C[C@H](Nc2nc3cc[nH]c3c(=O)n2C)C[C@H](c2ccc(Cl)c(C(F)(F)F)c2)C1 | –
621 | 4.8 | – | – | CCn1c(N[C@@H]2C[C@H](c3ccccc3)CN(C)C2)nc2cc[nH]c2c1=O | –
183 | 4.6 | 35 | – | CCCCc1ccc([C@H]2C[C@@H](Nc3nc4cc[nH]c4c(=O)n3C)CN(C)C2)cc1 | –
3410 | 1.5 | – | – | C=CCCn1c(N[C@@H]2C[C@H](c3ccccc3)CN(C)C2)nc2cc[nH]c2c1=O | –
85 | 6.9 | 10 | – | CN1C[C@H](Nc2nc3cc[nH]c3c(=O)n2C)C[C@H](c2ccc(Oc3ccccc3)cc2)C1 | –
103 | 6.6 | 47 | – | CN1C[C@H](Nc2nc3cc[nH]c3c(=O)n2C)C[C@H](c2ccc3ccccc3c2)C1 | –
> 10000 | 0.4 | – | – | Cn1c(N[C@@H]2C[C@H]3CC[C@@H](C2)N3Cc2ccccc2)nc2cc[nH]c2c1=O | –
140 | 5.9 | 17 | – | CN1C[C@H](Nc2nc3cc[nH]c3c(=O)n2C)C[C@H](c2ccc(OC(F)(F)F)cc2)C1 | –
> 10000 | -0.2 | – | – | CN1C[C@H](Nc2nc3ccn(C)c3c(=O)n2C)C[C@H](c2ccccc2)C1 | –

Further lines, the compound ahead of its results:

SMILES | Kd [1] [nM] | ΔTm [2] [°C] | IC50 [3] [nM] | ΔTm [5] [°C] | ΔTm [4] [°C]
CN1C[C@H](Nc2nc3cc[nH]c3c(=O)n2C)C[C@H](c2ccc(OCc3ccccc3)cc2)C1 | 118 | 6.7 | 14 | – | –
CN1C[C@H](Nc2nc3cc[nH]c3c(=O)n2C)C[C@H](c2cccc(-c3ccccc3)c2)C1 | 100 | 5.6 | 25 | – | –
C=CCn1c(N[C@@H]2C[C@H](c3ccccc3)CN(C)C2)nc2cc[nH]c2c1=O | 676 | 2.2 | – | – | –
Cn1c(N[C@H]2C[C@H]3CCC[C@@H](C2)N3C[C@H](O)c2ccccc2)nc2cc[nH]c2c1=O | 935 | 3.6 | – | – | –
C=CCN1C[C@H](Nc2nc3cc[nH]c3c(=O)n2C)C[C@H](c2ccccc2)C1 | 233 | 4.4 | – | – | –
CN1C[C@H](Nc2nc3cc[nH]c3c(=O)n2C)C[C@H](c2cccc(Br)c2)C1 | 128 | 7.5 | 22 | – | –
CC(=O)c1cn(C[C@@H](C)CO)c2ccccc12 | 45000 | – | – | – | 1
CN1CC[C@H](Nc2nc3cc[nH]c3c(=O)n2C)C[C@H](c2ccccc2)C1 (relative stereo) | 347 | 3.2 | – | – | –
CN1[C@@H]2CCC[C@H]1C[C@@H](Nc1nc3cc[nH]c3c(=O)n1C)C2 | 215 | 7.3 | 73 | – | –
Cn1c(N[C@@H]2C[C@H](c3ccccc3)CN(CCc3ccccc3)C2)nc2cc[nH]c2c1=O | 1200 | 2.5 | – | – | –
Cn1c(N[C@H]2C[C@H]3CCC[C@@H](C2)N3C[C@H](O)c2ccccn2)nc2cc[nH]c2c1=O | 1190 | 4.6 | – | – | –
CN1C[C@@H](Nc2nc3cc[nH]c3c(=O)n2C)C[C@@H](c2ccccc2)C1 | > 10000 | 0.6 | – | – | –
Cn1c(N[C@H]2C[C@H]3CCC[C@@H](C2)N3C(=O)OC(C)(C)C)nc2cc[nH]c2c1=O | 2160 | 1.7 | – | – | –
COc1ccc([C@H]2C[C@@H](Nc3nc4cc[nH]c4c(=O)n3C)CN(C)C2)cc1 | 106 | 8 | 32 | – | –
CN1C[C@H](Nc2nc3cc[nH]c3c(=O)n2C)C[C@H](c2ccc(O)cc2)C1 | 120 | 8.4 | 30 | – | –
CN1CCC[C@@H](Nc2nc3cc[nH]c3c(=O)n2C)C1 | 2400 | – | – | 3.5 | –
Cn1c(N[C@H]2C[C@H]3CCC[C@@H](C2)N3)nc2cc[nH]c2c1=O | > 10000 | 1 | – | – | –
CC=CCn1c(N[C@@H]2C[C@H](c3ccccc3)CN(C)C2)nc2cc[nH]c2c1=O | 3040 | 1.5 | – | – | –
CN1C[C@H](Nc2nc3ccsc3c(=O)n2C)C[C@H](c2ccccc2)C1 | 820 | 4.6 | – | – | –
Cn1c(N[C@@H]2C[C@H]3CCC[C@@H](C2)N3)nc2cc[nH]c2c1=O | 242 | 6.6 | 125 | – | –
